Experimental data published in ChEMBL document CHEMBL1833874, “Α-pyrones and diketopiperazine derivatives from the marine-derived actinomycete Nocardiopsis dassonvillei HR10-5” (J Nat Prod, 2011).
≈ marks a conversion by molar mass, not a printed value. Each block holds one molecule with its values, some of them ahead of it.

Key:
A549 = test: Cytotoxicity against human A549 cells after 24 hrs by SRB assay; format: functional
Procedure, shortened: (§1)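 HL-60 cells were assayed by MTT and A549 cells by SRB. Read-out is IC50, given in μM.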

Bacillus subtilis = test: Antibacterial activity against Bacillus subtilis by agar dilution method; format: functional
Procedure, shortened: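 Agar dilution, with the same panel also run against E. coli, A. aerogenes, P. aeruginosa, S. aureus and C. albicans. Read-out is the MIC, given in μM.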

HL-60 = test: Cytotoxicity against human HL60 cells after 72 hrs by MTT assay; format: functional, cell-based; settings: HL-60, 72 h; procedure, shortened: as §1

MIC (Bacillus subtilis): 12 µM (≈ 2.5 µg/mL)
Compound: CCc1ccc(/C(C)=C/[C@H](C)O)oc1=O [NOCAPYRONE G]
IC50 (A549): >=100 uM | IC50 (HL-60): ≥ 100 µM

MIC (Bacillus subtilis): 26 µM (≈ 5 µg/mL)
Compound: CC/C=C(\C)c1ccc(CC)c(=O)o1 [NOCAPYRONE E]
IC50 (A549): >=100 uM | IC50 (HL-60): ≥ 100 µM

Compound: COc1ccc(/C=c2\nc(OC)/c(=C/c3ccc(OC)cc3)n(C)c2=O)cc1 [NOCAZINE A]
IC50 (A549): >=100 uM | IC50 (HL-60): ≥ 100 µM

Compound: OC[C@@H]1COC(c2ccccc2O)=N1 [NOCAZOLINE A]
IC50 (A549): >=100 uM | IC50 (HL-60): ≥ 100 µM

Compound: COc1ccc(/C=c2/c(OC)n/c(=C\c3ccccc3)c(=O)n2C)cc1 [NOCAZINE B]
IC50 (A549): >=100 uM | IC50 (HL-60): ≥ 100 µM

Compound: COc1ccc(/C=C2/C(=O)N[C@@H](Cc3ccccc3)C(=O)N2C)cc1 [NOCAZINE C]
IC50 (A549): >=100 uM | IC50 (HL-60): ≥ 100 µM

MIC (Bacillus subtilis): 14 µM (≈ 2.5 µg/mL)
Compound: CC/C=C(\C)c1ccc(C)c(=O)o1 [NOCAPYRONE F]
IC50 (A549): >=100 uM | IC50 (HL-60): ≥ 100 µM
